Data: ChEMBL document CHEMBL3352012, “Synthesis and evaluation of novel podophyllotoxin derivatives as potential antitumor agents” (Eur J Med Chem, 2014)
pIC50: −log10 of the molar value. Calls of active or inactive are those of the source. The rule behind the calls is not given here.

Columns and labels:
HeLa = assay: Cytotoxicity against human HeLa cells after 48 hrs by MTT assay; type: functional, cell-based
In short: (§1)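 Cells kept in RPMI-1640 with 10% FBS, 2 mmol/L glutamine, penicillin and streptomycin at 37 °C, 5% CO2. Seeded at 5 × 10³ cells/well and left 24 h to attach, then exposed to compounds or etoposide reference for 48 h. MTT (5 mg/mL) added for 4 h at 37 °C, supernatant removed, formazan dissolved in DMSO, absorbance read at 490 nm.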

K562 [1] = assay: Cytotoxicity against human K562 cells after 48 hrs by MTT assay; type: functional, cell-based; conditions: for pIC50: K562, 48 h; in short: as §1
[2] = (§2) Cytotoxicity against human K562/A02 cells after 48 hrs by MTT assay; type: functional, cell-based; conditions: K562/A02, 48 h; in short: as §1
K562 [3] = assay: Resistance index, ratio of IC50 for human K562/A02 cells to IC50 for human K562 cells; type: functional
K562/A02 [4] = assay: as §2; type: functional, cell-based; in short: as §1
K562/A02 [5] = assay: Induction of apoptosis in human K562/A02 cells assessed as induction of large cytoplasmic vacuoles at 6 uM after 48 hrs by Hoechst-33342 staining based fluorescence microscopy; type: functional, cell-based
In short: (§3)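 K562/A02 cells treated 48 h at 3, 6 or 12 concentration levels alongside untreated control and 6 etoposide; nuclei stained with Hoechst 33342 and viewed by fluorescence microscopy at 400× for chromatin condensation, nuclear fragmentation and other apoptotic morphology.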

K562/A02 [6] = assay: Induction of apoptosis in human K562/A02 cells assessed as induction of abnormal mitotic figures at 6 uM after 48 hrs by Hoechst-33342 staining based fluorescence microscopy; type: functional, cell-based; in short: as §3
K562/A02 [7] = assay: Induction of apoptosis in human K562/A02 cells assessed as induction of multinucleation at 6 uM after 48 hrs by Hoechst-33342 staining based fluorescence microscopy; type: functional, cell-based; in short: as §3
K562/A02 [8] = assay: Induction of apoptosis in human K562/A02 cells assessed as induction of large cells formation at 6 uM after 48 hrs by Hoechst-33342 staining based fluorescence microscopy; type: functional, cell-based; in short: as §3
K562/A02 [9] = assay: Induction of apoptosis in human K562/A02 cells assessed as induction of membrane blebbing at 12 uM after 48 hrs by Hoechst-33342 staining based fluorescence microscopy; type: functional, cell-based; in short: as §3
K562/A02 [10] = assay: Induction of apoptosis in human K562/A02 cells assessed as induction of cell shrinkage and detachment at 12 uM after 48 hrs by Hoechst-33342 staining based fluorescence microscopy; type: functional; in short: as §3
K562/A02 [11] = assay: Induction of apoptosis in human K562/A02 cells assessed as induction of chromatin condensation at 12 uM after 48 hrs by Hoechst-33342 staining based fluorescence microscopy; type: functional, cell-based; in short: as §3
K562/A02 [12] = assay: Induction of apoptosis in human K562/A02 cells assessed as induction of nuclear fragmentation at 12 uM after 48 hrs by Hoechst-33342 staining based fluorescence microscopy; type: functional, cell-based; in short: as §3
K562/A02 [13] = assay: Induction of apoptosis in human K562/A02 cells assessed as viable cells level at 6 uM after 48 hrs by Annexin V-FITC and propidium iodide double staining based flow cytometry (reference value: 90.7%); type: functional
K562/A02 [14] = assay: Induction of apoptosis in human K562/A02 cells assessed as early apoptotic cells level at 6 uM after 48 hrs by Annexin V-FITC and propidium iodide double staining based flow cytometry (reference value: 6.23%); type: functional
K562/A02 [15] = assay: Induction of apoptosis in human K562/A02 cells assessed as late apoptotic cells level at 6 uM after 48 hrs by Annexin V-FITC and propidium iodide double staining based flow cytometry (reference value: 1.58%); type: functional
K562/A02 [16] = assay: Induction of apoptosis in human K562/A02 cells assessed as necrotic cells level at 6 uM after 48 hrs by Annexin V-FITC and propidium iodide double staining based flow cytometry (reference value: 1.53%); type: functional
K562/A02 [17] = assay: Induction of apoptosis in human K562/A02 cells assessed as viable cells level at 3 uM after 48 hrs by Annexin V-FITC and propidium iodide double staining based flow cytometry (reference value: 90.7%); type: functional
K562/A02 [18] = assay: Induction of apoptosis in human K562/A02 cells assessed as early apoptotic cells level at 3 uM after 48 hrs by Annexin V-FITC and propidium iodide double staining based flow cytometry (reference value: 6.23%); type: functional
K562/A02 [19] = assay: Induction of apoptosis in human K562/A02 cells assessed as late apoptotic cells level at 3 uM after 48 hrs by Annexin V-FITC and propidium iodide double staining based flow cytometry (reference value: 1.58%); type: functional
K562/A02 [20] = assay: Induction of apoptosis in human K562/A02 cells assessed as necrotic cells level at 3 uM after 48 hrs by Annexin V-FITC and propidium iodide double staining based flow cytometry (reference value: 1.53%); type: functional
K562/A02 [21] = assay: Induction of apoptosis in human K562/A02 cells assessed as viable cells level at 12 uM after 48 hrs by Annexin V-FITC and propidium iodide double staining based flow cytometry (reference value: 90.7%); type: functional
K562/A02 [22] = assay: Induction of apoptosis in human K562/A02 cells assessed as early apoptotic cells level at 12 uM after 48 hrs by Annexin V-FITC and propidium iodide double staining based flow cytometry (reference value: 6.23%); type: functional
K562/A02 [23] = assay: Induction of apoptosis in human K562/A02 cells assessed as late apoptotic cells level at 12 uM after 48 hrs by Annexin V-FITC and propidium iodide double staining based flow cytometry (reference value: 1.58%); type: functional
K562/A02 [24] = assay: Induction of apoptosis in human K562/A02 cells assessed as necrotic cells level at 12 uM after 48 hrs by Annexin V-FITC and propidium iodide double staining based flow cytometry (reference value: 1.53%); type: functional
[25] = Reduction in MDR1 mRNA expression in human K562/A02 cells incubated for 48 hrs by RT-PCR method; type: functional, cell-based
In short: (§4)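 K562 and K562/A02 cells seeded 1 × 10⁵/well in 10% FCS/RPMI-1640; compound added 24 h later, then cultured another 48 h. Total RNA extracted with Trizol, checked at 260/280 nm, reverse transcribed; MDR-1 (157 bp) and β-actin (540 bp) amplified, products run on agarose gel, stained, MDR-1 normalised to β-actin against untreated control.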

[26] = Reduction in MDR1 mRNA expression in human K562/A02 cells assessed as MDR1 mRNA levels at 12 uM incubated for 48 hrs by RT-PCR method (reference value: 100%); type: functional, cell-based; design: scale not given: the % may be the effect or the level left; in short: as §4
[27] = Reduction in MDR1 mRNA expression in human K562/A02 cells at 6 uM incubated for 48 hrs by RT-PCR method; type: functional, cell-based; in short: as §4
[28] = Reduction in MDR1 mRNA expression in human K562/A02 cells at 6 uM incubated for 48 hrs by RT-PCR method relative to untreated control; type: functional, cell-based; in short: as §4
K562/A02 [29] = assay: Induction of apoptosis in human K562/A02 cells at 12 uM after 48 hrs by Annexin V-FITC and propidium iodide double staining based flow cytometry (reference value: 7.9 +/- 1.34%); type: functional

## COc1cc([C@@H]2c3cc4c(cc3[C@@H](NCc3ccc(CN5CCCC5)o3)[C@H]3COC(=O)[C@H]23)OCO4)cc(OC)c1OC
HeLa
  pIC50: 5.85
K562 [1]
  pIC50: 5.20
[2]
  pIC50: 4.40
K562 [3]
  Ratio IC50: 6.43

## COc1cc([C@@H]2c3cc4c(cc3[C@H](O)[C@H]3COC(=O)[C@H]23)OCO4)cc(OC)c1OC [PODOFILOX]
[2]
  pIC50: 6.77
K562 [3]
  Ratio IC50: 5.667

## COc1cc([C@@H]2c3cc4c(cc3[C@@H](NCc3ccc(CN5CCN(C)CC5)o3)[C@H]3COC(=O)[C@H]23)OCO4)cc(OC)c1O
HeLa
  pIC50: 5.62
K562 [1]
  pIC50: 5.09
[2]
  pIC50: 3.70
K562 [3]
  Ratio IC50: 24.61

## COc1cc([C@@H]2c3cc4c(cc3[C@@H](NCc3ccco3)[C@H]3COC(=O)[C@H]23)OCO4)cc(OC)c1O
HeLa
  pIC50: 4.15
K562 [1]
  pIC50: < 4.00
[2]
  pIC50: < 3.00
K562 [3]
  Ratio IC50: >100

## COc1cc([C@@H]2c3cc4c(cc3[C@@H](NCc3ccc([N+](=O)[O-])o3)[C@H]3COC(=O)[C@H]23)OCO4)cc(OC)c1OC
HeLa
  pIC50: 5.12
K562 [1]
  growth inhibition (GI): Dose-dependent effect
  pIC50: 5.22
[2]
  pIC50: 5.27
K562/A02 [4]
  growth inhibition (GI): Dose-dependent effect
K562 [3]
  Ratio IC50: 0.905
K562/A02 [5]
  Activity: Active
K562/A02 [6]
  Activity: Active
K562/A02 [7]
  Activity: Active
K562/A02 [8]
  Activity: Active
K562/A02 [9]
  Activity: Active
K562/A02 [10]
  Activity: Active
K562/A02 [11]
  Activity: Active
K562/A02 [12]
  Activity: Active
K562/A02 [13]
  Activity: 46.4%
K562/A02 [14]
  Activity: 28.2%
K562/A02 [15]
  Activity: 11.9%
K562/A02 [16]
  Activity: 13.5%
K562/A02 [17]
  Activity: 77.3%
K562/A02 [18]
  Activity: 14.8%
K562/A02 [19]
  Activity: 4.02%
K562/A02 [20]
  Activity: 3.9%
K562/A02 [21]
  Activity: 34.5%
K562/A02 [22]
  Activity: 56.3%
K562/A02 [23]
  Activity: 8.05%
K562/A02 [24]
  Activity: 1.09%
[25]
  inhibition: Dose-dependent effect
[26]
  Activity: 31.2%
[27]
  MDR1 mRNA reduction (qualitative): Active
[28]
  inhibition: 70%
K562/A02 [29]
  Activity: 65.35%

## CCN1CCN(Cc2ccc(CN[C@@H]3c4cc5c(cc4[C@@H](c4cc(OC)c(O)c(OC)c4)[C@H]4C(=O)OC[C@@H]43)OCO5)o2)CC1
HeLa
  pIC50: 6.17
K562 [1]
  pIC50: 5.13
[2]
  pIC50: 3.91
K562 [3]
  Ratio IC50: 16.54

## COc1cc([C@@H]2c3cc4c(cc3[C@@H](O[C@@H]3O[C@@H]5CO[C@@H](C)O[C@H]5[C@H](O)[C@H]3O)[C@H]3COC(=O)[C@H]23)OCO4)cc(OC)c1O [ETOPOSIDE]
K562 [1]
  pIC50: 5.47
[2]
  pIC50: 3.63
K562 [3]
  Ratio IC50: 69.29
K562/A02 [13]
  Activity: 61.1%
K562/A02 [14]
  Activity: 28.4%
K562/A02 [15]
  Activity: 7.98%
K562/A02 [16]
  Activity: 2.52%
[27]
  MDR1 mRNA reduction (qualitative): Active

## CCN1CCN(Cc2ccc(CN[C@@H]3c4cc5c(cc4[C@@H](c4cc(OC)c(OC)c(OC)c4)[C@H]4C(=O)OC[C@@H]43)OCO5)o2)CC1
HeLa
  pIC50: < 4.00
K562 [1]
  pIC50: < 4.00
[2]
  pIC50: < 3.00
K562 [3]
  Ratio IC50: >100

## COc1cc([C@@H]2c3cc4c(cc3[C@@H](NCc3ccc(CN(C)C)o3)[C@H]3COC(=O)[C@H]23)OCO4)cc(OC)c1O
HeLa
  pIC50: 6.29
K562 [1]
  pIC50: 5.10
[2]
  pIC50: 4.15
K562 [3]
  Ratio IC50: 8.89
